Test results taken from ChEMBL document CHEMBL1156227, “New aromatic monoesters of alpha-aminoaralkylphosphonic acids as inhibitors of aminopeptidase N/CD13” (Bioorg Med Chem, 2010).

Legend:
Aminopeptidase N [1] = molecular target: T1, Aminopeptidase N (Sus scrofa, UniProt P15145); assay: Inhibition of pig kidney aminopeptidase N using Leu-AMC as substrate
T1 sequence (P15145 whole entry): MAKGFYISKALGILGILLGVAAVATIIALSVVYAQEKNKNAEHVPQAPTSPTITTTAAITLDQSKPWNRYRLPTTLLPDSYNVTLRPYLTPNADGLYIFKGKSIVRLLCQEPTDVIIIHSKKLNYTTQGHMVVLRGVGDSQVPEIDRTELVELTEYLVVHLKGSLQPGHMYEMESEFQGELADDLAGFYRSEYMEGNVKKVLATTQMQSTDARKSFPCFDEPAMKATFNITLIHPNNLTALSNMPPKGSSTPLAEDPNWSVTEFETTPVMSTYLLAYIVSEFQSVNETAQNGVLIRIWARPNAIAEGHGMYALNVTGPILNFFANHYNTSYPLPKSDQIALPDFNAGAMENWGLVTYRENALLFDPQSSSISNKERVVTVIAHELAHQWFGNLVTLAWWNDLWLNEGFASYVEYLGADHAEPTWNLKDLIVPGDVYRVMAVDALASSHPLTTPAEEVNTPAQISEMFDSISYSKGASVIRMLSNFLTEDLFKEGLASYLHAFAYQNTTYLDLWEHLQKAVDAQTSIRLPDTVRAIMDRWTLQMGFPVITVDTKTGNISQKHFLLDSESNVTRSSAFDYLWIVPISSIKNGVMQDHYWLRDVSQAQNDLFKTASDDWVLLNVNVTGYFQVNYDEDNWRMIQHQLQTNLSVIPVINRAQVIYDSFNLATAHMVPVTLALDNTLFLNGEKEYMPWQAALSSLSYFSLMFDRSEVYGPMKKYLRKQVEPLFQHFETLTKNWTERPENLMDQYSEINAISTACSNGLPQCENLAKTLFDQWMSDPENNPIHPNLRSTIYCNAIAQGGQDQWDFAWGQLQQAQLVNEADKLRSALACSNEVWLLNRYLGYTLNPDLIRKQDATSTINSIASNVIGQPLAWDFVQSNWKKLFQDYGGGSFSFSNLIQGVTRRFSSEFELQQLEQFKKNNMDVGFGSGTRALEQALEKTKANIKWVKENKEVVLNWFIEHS

Aminopeptidase N [2] = molecular target: Aminopeptidase N (Homo sapiens, UniProt P15144); assay: Inhibition of aminopeptidase N
Chain of Aminopeptidase N (Homo sapiens, UniProt P15144) (P15144 whole entry): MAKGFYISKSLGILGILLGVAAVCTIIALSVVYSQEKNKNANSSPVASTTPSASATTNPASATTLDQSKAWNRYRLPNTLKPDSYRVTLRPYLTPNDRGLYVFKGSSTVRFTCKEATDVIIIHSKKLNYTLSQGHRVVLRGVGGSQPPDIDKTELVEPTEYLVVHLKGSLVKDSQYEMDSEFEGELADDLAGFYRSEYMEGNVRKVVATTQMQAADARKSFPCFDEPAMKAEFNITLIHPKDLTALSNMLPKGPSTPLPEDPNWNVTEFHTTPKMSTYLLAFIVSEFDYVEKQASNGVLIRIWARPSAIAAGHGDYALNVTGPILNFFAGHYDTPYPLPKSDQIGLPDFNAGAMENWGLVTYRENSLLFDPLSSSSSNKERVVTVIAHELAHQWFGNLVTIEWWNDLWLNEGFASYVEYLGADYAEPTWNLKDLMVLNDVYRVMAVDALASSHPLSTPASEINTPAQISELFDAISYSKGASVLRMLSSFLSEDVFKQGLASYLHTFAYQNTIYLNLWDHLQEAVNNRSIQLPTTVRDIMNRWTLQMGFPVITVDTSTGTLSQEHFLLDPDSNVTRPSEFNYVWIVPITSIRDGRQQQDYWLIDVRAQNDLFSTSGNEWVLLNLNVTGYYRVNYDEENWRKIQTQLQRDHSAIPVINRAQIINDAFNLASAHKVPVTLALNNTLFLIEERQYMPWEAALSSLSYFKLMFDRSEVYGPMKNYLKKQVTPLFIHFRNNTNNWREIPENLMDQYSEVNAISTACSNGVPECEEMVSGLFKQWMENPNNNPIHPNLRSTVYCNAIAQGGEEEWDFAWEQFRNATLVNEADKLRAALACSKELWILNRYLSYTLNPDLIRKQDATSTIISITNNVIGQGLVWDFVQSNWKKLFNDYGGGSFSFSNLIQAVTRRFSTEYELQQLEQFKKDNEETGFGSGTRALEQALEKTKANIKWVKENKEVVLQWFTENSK

Cytosol aminopeptidase = Cytosol aminopeptidase (Homo sapiens, UniProt P28838); assay: Inhibition of leucine aminopeptidase
Chain of Cytosol aminopeptidase (P28838 whole entry): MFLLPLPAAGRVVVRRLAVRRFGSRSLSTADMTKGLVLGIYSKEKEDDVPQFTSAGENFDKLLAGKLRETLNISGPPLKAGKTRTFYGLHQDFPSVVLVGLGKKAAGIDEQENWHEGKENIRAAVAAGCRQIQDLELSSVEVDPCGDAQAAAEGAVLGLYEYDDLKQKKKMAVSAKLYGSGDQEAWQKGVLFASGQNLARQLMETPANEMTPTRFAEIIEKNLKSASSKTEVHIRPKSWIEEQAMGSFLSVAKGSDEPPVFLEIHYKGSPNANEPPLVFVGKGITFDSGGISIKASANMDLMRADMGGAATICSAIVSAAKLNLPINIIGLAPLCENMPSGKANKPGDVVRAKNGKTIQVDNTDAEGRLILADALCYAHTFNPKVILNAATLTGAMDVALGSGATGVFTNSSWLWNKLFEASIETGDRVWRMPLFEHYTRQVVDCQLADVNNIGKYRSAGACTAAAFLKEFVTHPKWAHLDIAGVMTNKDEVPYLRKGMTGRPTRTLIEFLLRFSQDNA

PANC-1 [3] = assay: Cytotoxicity against human PANC1 cells assessed as cell growth inhibition at 300 uM after 72 hrs by XTT assay relative to control; assay type: functional; design: scale not given: the % may be the effect or the level left
Procedure, shortened: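 PANC-1 cells cultured adherent in DMEM with 2 mM L-glutamine, 10% non-heat-inactivated FBS and penicillin–streptomycin at 37 °C, 5% CO2. Inhibitor (0–300 μM, 0.1 M NaOH stock diluted in medium) applied 72 h, with controls given matching 0.1 M NaOH. XTT incubation 4 h, A490 read, values normalised to untreated culture as percentage growth.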

HT-1080 [4] = assay: Cytotoxicity against human HT1080 cells assessed as cell growth inhibition after 72 hrs by XTT assay in the presence of TNFalpha relative to control; assay type: functional; design: scale not given: the % may be the effect or the level left
Procedure, shortened: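 HT-1080 cells grown adherent in DMEM with 2 mM L-glutamine, 10% heat-inactivated FBS and penicillin–streptomycin at 37 °C, 5% CO2. Inhibitor (0–300 μM, from 0.1 M NaOH stock, diluted in medium) co-applied with TNF-α (0–30 μg/ml) for 72 h. Controls received matching 0.1 M NaOH. XTT added for 4 h, A490 read, normalised to untreated cells.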

HT-1080 [5] = assay: Cytotoxicity against human HT1080 cells assessed as cell growth inhibition at 300 uM after 72 hrs by XTT assay relative to control; assay type: functional; design: scale not given: the % may be the effect or the level left
Procedure, shortened: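 HT-1080 cells kept adherent in DMEM plus 2 mM L-glutamine, 10% heat-inactivated FBS and penicillin–streptomycin at 37 °C, 5% CO2. Exposed 72 h to inhibitor (0–300 μM; 0.1 M NaOH stock diluted in medium), with vehicle controls given matching 0.1 M NaOH. XTT staining for 4 h, absorbance at 490 nm, expressed as percentage growth relative to untreated culture.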

PANC-1 [6] = assay: Cytotoxicity against human PANC1 cells assessed as cell growth inhibition after 72 hrs by XTT assay; assay type: functional; design: scale not given: the % may be the effect or the level left
Procedure, shortened: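 PANC-1 cells grown adherent in DMEM with 2 mM L-glutamine, 10% uninactivated FBS and 1% penicillin–streptomycin at 37 °C, 5% CO2. Treated 72 h with inhibitor (0–300 μM; stocks in 0.1 M NaOH, diluted in medium; vehicle controls), alone or with TNF-α (0–30 μg/ml). XTT added for 4 h; absorbance read at 490 nm and normalised to untreated cultures; mean ± one SD.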

HT-1080 [7] = assay: Cytotoxicity against human HT1080 cells assessed as cell growth inhibition after 72 hrs by XTT assay; assay type: functional; design: scale not given: the % may be the effect or the level left
Procedure, shortened: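 HT-1080 cells cultured adherent in DMEM with 2 mM L-glutamine, 10% heat-inactivated FBS and 1% penicillin–streptomycin at 37 °C, 5% CO2. Exposed 72 h to inhibitor (0–300 μM from 0.1 M NaOH stocks diluted in medium; NaOH vehicle controls), with or without TNF-α (0–30 μg/ml). XTT for 4 h, absorbance at 490 nm, growth expressed relative to untreated cells; mean ± one SD.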

Row | SMILES | IC50 (Aminopeptidase N [1]) | also measured
1 | CCCC(N)P(=O)(O)O (stereo unspecified) | 15 µM | –
2 | CCCCC(N)P(=O)(O)O (stereo unspecified) | 75 µM | –
3 | COc1ccc(OP(=O)(O)C(N)CCc2ccccc2)cc1 (stereo unspecified) | 2.9 µM | –
4 | CCCCC(N)P(=O)(O)Oc1ccccc1 (stereo unspecified) | 5.6 µM | –
5 | NC(c1ccccc1)P(=O)(O)Oc1ccccc1 (stereo unspecified) | 21 µM | –
6 | Cc1cc(C)c(C)c(OP(=O)(O)C(C)N)c1 (stereo unspecified) | 14 µM | –
7 | CCC(N)P(=O)(O)Oc1cc(C)ccc1C (stereo unspecified) | 120 µM | –
8 | NC(Cc1ccccc1)P(=O)(O)O (stereo unspecified) | 54 µM | Ki (Aminopeptidase N [2]): 27.5 µM; Ki (Cytosol aminopeptidase): 0.42 µM
9 | CC(C)C(N)P(=O)(O)Oc1ccccc1 (stereo unspecified) | 14 µM | –
10 | CCCCC(N)P(=O)(O)Oc1ccc(OC)cc1 (stereo unspecified) | 210 µM | –
11 | NC(CCc1ccccc1)P(=O)(O)Oc1ccc(C(=O)O)cc1 (stereo unspecified) | 22 µM | –
12 | CC(C)(C)CC(C)(C)c1ccc(OP(=O)(O)C(N)CCc2ccccc2)cc1 (stereo unspecified) | 6.3 µM | –
13 | NC(Cc1ccccc1)P(=O)(O)Oc1ccccc1 (stereo unspecified) | 8.2 µM | Ki (Aminopeptidase N [2]): 27.5 µM; Ki (Cytosol aminopeptidase): 0.42 µM
14 | NC(CCc1ccccc1)P(=O)(O)Oc1ccccc1 (stereo unspecified) | 6.2 µM | –
15 | CCc1ccc(OP(=O)(O)C(C)N)cc1 (stereo unspecified) | 8.3 µM | –
16 | CC(N)P(=O)(O)Oc1ccc(C(C)(C)C)cc1 (stereo unspecified) | 8.2 µM | –
17 | CCC(N)P(=O)(O)Oc1ccc(C)cc1 (stereo unspecified) | 7 µM | –
18 | CCC(N)P(=O)(O)Oc1ccc(C)c(C)c1 (stereo unspecified) | 3 µM | –
19 | CCC(CC)C(N)P(=O)(O)Oc1ccccc1 (stereo unspecified) | > 100 µM | –
20 | CC(C)CC(N)P(=O)(O)Oc1ccccc1 (stereo unspecified) | 9.3 µM | Ki (Aminopeptidase N [2]): 53 µM; Ki (Cytosol aminopeptidase): 0.23 µM

Row | SMILES | IC50 (Aminopeptidase N [1]) | also measured
21 | CCCCCC(N)P(=O)(O)Oc1ccccc1 (stereo unspecified) | 4.8 µM | –
22 | CCCCC(N)P(=O)(O)Oc1ccc(C(=O)O)cc1 (stereo unspecified) | 55 µM | –
23 | Cc1ccc(C)c(OP(=O)(O)C(N)CCc2ccccc2)c1 (stereo unspecified) | 15 µM | –
24 | Cc1ccc(OP(=O)(O)C(N)CCc2ccccc2)cc1C (stereo unspecified) | 2.2 µM | –
25 | Cc1cc(C)c(C)c(OP(=O)(O)C(N)CCc2ccccc2)c1 (stereo unspecified) | 5 µM | –
26 | CCc1ccc(OP(=O)(O)C(N)CCc2ccccc2)cc1 (stereo unspecified) | 13 µM | –
27 | CC(C)c1ccc(OP(=O)(O)C(N)CCc2ccccc2)cc1 (stereo unspecified) | 0.5 µM | –
28 | CC(C)(C)c1ccc(OP(=O)(O)C(N)CCc2ccccc2)cc1 (stereo unspecified) | 1.9 µM | –
29 | CCC(N)P(=O)(O)Oc1ccc(C(C)(C)C)cc1 (stereo unspecified) | 1.1 µM | Activity (PANC-1 [3]): 26%; Activity (HT-1080 [4]): 60%; Activity (HT-1080 [5]): 36%
30 | CCC(N)P(=O)(O)Oc1ccc(C(=O)O)cc1 (stereo unspecified) | 200 µM | –
31 | CCCCC(N)P(=O)(O)Oc1ccc(C)cc1 (stereo unspecified) | 1 µM | –
32 | CCCCC(N)P(=O)(O)Oc1ccc(C)c(C)c1 (stereo unspecified) | 1.4 µM | –
33 | CCCCC(N)P(=O)(O)Oc1cc(C)ccc1C (stereo unspecified) | 200 µM | –
34 | CCC(N)P(=O)(O)O (stereo unspecified) | 50 µM | –
35 | CC(N)P(=O)(O)O (stereo unspecified) | 42 µM | –
36 | CCCCCC(N)P(=O)(O)O (stereo unspecified) | 8.3 µM | –
37 | CC(C)C(N)P(=O)(O)O (stereo unspecified) | 104 µM | –
38 | CC(C)CC(N)P(=O)(O)O (stereo unspecified) | 37 µM | Ki (Aminopeptidase N [2]): 53 µM
39 | NC(c1ccccc1)P(=O)(O)O (stereo unspecified) [AMINO(PHENYL)METHYLPHOSPHONIC ACID] | 220 µM | –
40 | CC(C)C[C@H](NC(=O)[C@@H](O)[C@H](N)Cc1ccccc1)C(=O)O [UBENIMEX] | – | Activity (PANC-1 [6]): < 10%; Activity (HT-1080 [7]): < 10%
